System: MS2 coat protein
Assay: apparent Kd, MS2 coat protein; higher = weaker binding; RNA-MaP array; FMN 200 µM where present
Method in brief: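 Stalled E. coli RNA polymerase produced the designs on Illumina sequencing-chip clusters. SNAP-549-labelled MS2 coat protein was added from 0.7 or 1.5 nM, doubling to 3 µM, without and then with constant ligand, in 100 mM Tris-HCl pH 7.5, 80 mM KCl, 4 mM MgCl2, BSA, DTT, yeast tRNA and Tween-20. The apparent Kd is the median of filtered per-cluster fits of green signal normalised to red-channel RNA signal and control-cluster median Fmax.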

[1] = designed as: ON switch for flavin mononucleotide, no ligand
[2] = ligand present: flavin mononucleotide, designed as: ON switch for flavin mononucleotide
[3] = designed as: OFF switch for flavin mononucleotide, no ligand
[4] = ligand present: flavin mononucleotide, designed as: OFF switch for flavin mononucleotide

Row | Sequence | apparent Kd [1] [nM] | apparent Kd [2] [nM] | apparent Kd [3] [nM] | apparent Kd [4] [nM]
1 | UGGUACUAGGGAGGAUAUGGGAAGAUACAUGAGGAUCACCCAUGUUUAAGCAUGCCGAGAGGCAACUAGAAGGCCCUAGUACCU | 357 | 18 | – | –
2 | UAUUUUAACUAAGGAUAUCUGUAUUUUGUUGAAACAUGAGGAUCACCCAUGUUCAUGAAAUUAUAGGAGAAGGUAGAUGAAUAA | 6.65 | 4.95 | – | –
3 | CCACGUCACAUAUACAUGAGGAUCACCCAUGUCAAAAGACAUGAGGAUAUGGAUCCUAAUUGGAUCCAGAAGGCAUGGACGUGG | 757 | 50.8 | – | –
4 | GUAUAUAGUGUGAGGAUAUGCUGGUCCUUGGAUCAGCAGAAGGCACAUGAGGAUCACCCAUGUAGUUAAAUAUG | – | – | 26.8 | 100
5 | UUACUUUUACAGAAGGUUUAAUAAUAUAUAAAAGAAGGAUAUGUAACAUGAGGAUCACCCAUGUUUCACCCAUAUGAGGAUCAU | – | – | 7.18 | 6.98
6 | UGGAUGUAAGAGAAGGAGGACUUCAUGAGGAUCACCCAUGUGUUAGUACUUAGGAUAUUUGACAACAUGAGGAUCACCCAUGUC | 75.6 | 67.8 | – | –
7 | UAGAAGUCAGGAUAUCCUGCUCGUCACUUGCGUGAUGAGUAGGAGAAGGGACAUGAGGAUCACCCAUGUAAAGG | – | – | 188 | 258
8 | UUGGACGUCGUAGGAUAUGUAGGAUAUUACUACAUGAGGAUCACCCAUGUUGACAUGGAAGAAGGACAGAAGGACGAUGUCCAU | 638 | 6.52 | – | –
9 | AUUUUACAUGAGGAUCACCCAUGUUUUGGUGGAUCAGGAUAUAAAUUGAAUGAGUUUUAGUUAGAAGGGAUAUUUA | 67.2 | 99 | – | –
10 | ACAUGCAUAGCGAUAUGAUCGAGAGAUCAUGUCGCUAAAGUUAGAAGGACAUGAGGAUCACCCAUGUAGGAUAUGGGUGCAUGA | 641 | 48.7 | – | –
11 | AAAAAACAUGAGGAUCACCCAUGUGAGGAUAUCUGUAUCCAAAAGGAAGUGUAGGAUCAGAGAAGGCACUAGGA | – | – | 68.1 | 123
12 | GUUACAUGAGGAUCACCCAUGUAUGUGUGGGAGUAAGUGUCUUAGGAUAUCUAUGAUUUAAAUUAAGAGAAGGAAGAUUGUUGU | 101 | 117 | – | –
13 | UUUUAACAUGAGGAUCACCCAUGUGAGGAUAUCGAAAUUUAUAUUAAUAUUUUUAUUACGAGAAGGCACAUUUU | – | – | 73.5 | 69.8
14 | UGGUGUGAGCUAUCACAUGACUGGGAGGAUAUGACAUGAGGAUCACCCAUGUGGGAUCUAAAUUGUCAGAAGGCUCGAUCUGGG | – | – | 750 | 208
15 | UAAUCAUGUCCGUAUGUUUUCAGAGAGGAUAUACAUGCGGGCACCUUAACAUGAGGAUCACCCAUGUAGAAGGCUCUGAAAAUG | – | – | 97.3 | 22.5
16 | UGAUAACAUGUAGGAUAUCCAGCAUUGACCAUCGGAGAAGGACAUGAGGAUCACCCAUGUACCGAUACAAUGGAAUAAGGGAAU | – | – | 15.5 | 17.9
17 | GGAUAGGACAGAGGAUAUACGGAUAGGAUCUACUAUCUUCUUCAAAUAACAUGAGGAUCACCCAUGUAGAAGGCUGUCCUAUCG | – | – | 16 | 31.9
18 | CACCGUUACCGAGGAUAUCGUACAUGAGGAUCACCCAUGUAAUAAAUGAGAAUUUCGGAUGUAUGCGAGAAGGCGGGAAUCGGC | – | – | 34.1 | 29.8

Row | Sequence | apparent Kd [1] [nM] | apparent Kd [2] [nM] | apparent Kd [3] [nM] | apparent Kd [4] [nM]
19 | GCGGAGAUACAGAAGGGAUAGGCCCUGGGCUAGUCAGGAUAUGUACGACGCAUCGUACAUGAGGAUCACCCAUGUAGCCGCUUG | 278 | 189 | – | –
20 | GUGCGAGCCACAGGAUAUCUACAGAUUUAUCGUAGAGAAGGGUGACCUCGUGCACCACAUGAGGAUCACCCAUGUAACUAGGCG | 19.6 | 36.3 | – | –
21 | GGAUGACAAAGUCAUCCUAUUCGAACAUGAGGAUCACCCAUGUAGGAUAUGGUACUCAAAGAGUACCAGAAGGACAUGUGCUUU | – | – | 36.2 | 127
22 | AACAUGUCAGGAUAUGACUAAGGUGCUCGGUUGAGCCCUUAUCAGAAGGGACAUGAGGAUCACCCAUGUUCCGA | – | – | 17.8 | 21.1
23 | AGUUCACAUGAGGAUCACCCAUGUCAGGAUAUCGACUGAACAGCUUCGGCUGUUCAGUCGAGAAGGGACAAUUA | – | – | 46.5 | 104
24 | AGCUGUGGCCGAGGAUAUCUAUCUCCAAUAACCGAAAUAUAAUCGGACAUGAGGAUCACCCAUGUAGAGAAGGCGGUCUCAGCA | – | – | 20.7 | 36
25 | UCAAGUAUGUAGGAUAUCGAUGUCCUUGGACAUCGAGAAGGACGUACAUGAGGAUCACCCAUGUAACUUGCAUG | – | – | 219 | 278
26 | AGCGAACAGGCUAACAUGAGGAUCACCCAUGUGGACUCAUGGUAGGAUAUCGGGAAGGAGGAAACCGAGAAGGGCCGGUGAGCA | 69.8 | 80.9 | – | –
27 | GCGCAAACGCCAAAAGGCGAAACAACAUGAGGAUCACCCAUGUAGGAUAUCGAUUGCUUUGCAGUCGAGAAGGACAUAAUGCGC | – | – | 17.1 | 16.1
28 | GUAGCAUACAGAGGAUAUUCAAACCACAAAAGUGGACAUGAGGAUCACCCAUGUGGCGAAAGCCGGGAGAAGGCUGAAUGCUAC | 15.9 | 14.3 | – | –
29 | CCAGAUUUCACAGGAUAUAUUGAUGACAUGAGGAUCACCCAUGUACCGGCAGUAGAAGGGUGAACGCACGUGACCACGUGCGUG | 54.1 | 14.9 | – | –
30 | GACUCUAAGUUUGUCACUUAGAGAGAGGAUAUGGAAAACUUGACAUGAGGAUCACCCAUGUAUAAUCAGAAGGCUCGAGUACGA | 9.95 | 8.98 | – | –
31 | UUACUUGUGCAGAAGGGCAUUGAAUUAGGUUUUUAGGUUGAUCAGAAAUGCAGGAUAUGUUAAACAUGAGGAUCACCCAUGUAC | 66.9 | 13.9 | – | –
32 | AGGAGAAAUGUAGGAUAUGGGCGGGCAUAUGGGCAAAGCGCAUAUGCCCGCCCAGAAGGACAUGAGGAUCACCCAUGUUUCCCU | – | – | 13.2 | 11.1
33 | CAAUUGGCACAGAAGGGUGACAUGAGGAUCACCCAUGUAGCGUGGCACUUAGGAGGAGCCACGCCACAGGAUAUGUGCGGGCAC | 76.4 | 111 | – | –
34 | CGUAGGAUCCAGAAGGCAUGAAACAUGAGGAUCACCCAUGUGAAACACAUGAGGAUAUGGAUCCUACGAAAAGUGCGAAAGCAC | 4.32 | 4.48 | – | –
35 | CUAUAUAAUACCUCAUGUACAUGAGGAUCACCCAUGUUAACAAAGGAUAUAUUUAUAUUAAUAAAGUAGAAGGUUGUACUAUUU | – | – | 19.5 | 17.1
36 | AUUAAUAAGUAGAAGGACGGAGAGUAUGAAGUCGUAGGAUAUACAAUAGACAUGAGGAUCACCCAUGUAUGUUGGGUGUGAAUG | – | – | 376 | 254

— the EternaBench riboswitch data
